Active and inactive are the calls of the source. Unless noted, the rule behind the calls is not given here.
Experiments:
[1] = target: Cystic fibrosis transmembrane conductance regulator (Homo sapiens, UniProt P13569, F508DEL); test: Corrector activity at CFTR F508del mutant in human CFBE41o- cells coexpressing HS-YFP incubated for 25 mins by microplate reader based analysis; format: cell-based
In short: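 CFBE41o– cells stably expressing F508del-CFTR and HS-YFP were treated 24 h after seeding; DMSO and VX-809 (1 μM) served as controls. Cells were stimulated 25 min with forskolin (20 μM) plus VX-770 (1 μM). YFP was read for 2 s before and 12 s after iodide injection. Initial slope came from an exponential fit of the final 11 s. Three independent experiments.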

CFBE41o- [2] = test: Antiproliferative activity against human CFBE41o- cells harbouring CFTR F508del mutant/HS-YFP at 5 uM incubated for 48 hrs; format: toxicity, cell-based
In short: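 Cells plated at 5000/well and treated after 6 h with compound (5 μM) or DMSO. Cell-covered area was followed by the YFP signal over 48 h on a high-content imager. Means ± SEM, n = 6. Three independent experiments; ANOVA with Dunnett test.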

[3] = Aggregation property of the compound in PBS buffer at pH 7.5 by 1D 1H-NMR analysis; format: physicochemical
In short: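 Solubility by 1H 1D NMR and aggregation by WaterLOGSY at 298 K in PBS pH 7.5 with 1 μM ZnCl2, 1 mM DTT, 10% D2O, 1% DMSO-d6. Theoretical concentrations 20, 50 and 100 μM, with 200 μM 4-trifluoromethyl benzoic acid as internal reference. WaterLOGSY: mixing time 1.7 s, relaxation delay 2 s, 256 scans.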

CFBE41o- [4] = test: Induction of apoptosis in human CFBE41o- cells assessed as increase in apoptosis at 100 uM incubated for 24 hrs by Hoechst 33342 and propidium iodide staining based analysis; format: toxicity, cell-based
In short: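 Cells were plated at 10,000/well and treated after 6 h with compound (5, 20, 100 μM), VX-809 (1 μM), MG132 (50 μM) or DMSO for 24 h. Hoechst 33342 counted total nuclei and propidium iodide counted apoptotic nuclei, by high-content imaging. Means ± SEM; ANOVA with Dunnett test.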

CFBE41o- [5] = test: Induction of autophagy in human CFBE41o- cells harbouring CFTR F508del mutant assessed as increase in number of autophagic vacuoles at 5 uM incubated for 24 hrs by confocal microscopy based analysis; format: functional, cell-based
In short: (§1)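 CFBE41o– F508del/HS-YFP cells (50,000/well) were treated 24 h with compound (5 μM), VX-809 (1 μM) or DMSO. SAR405 (2 μM) and torin1 (20 nM) were added near the end of incubation. Cells were then loaded with 50 μM MDC in PBS for 10 min at 37 °C, washed, and imaged. MDC spot number was normalized to control. n = 3; ANOVA with Dunnett test.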

CFBE41o- [6] = test: Induction of autophagy in human CFBE41o- cells harbouring CFTR F508del mutant assessed as increase in number of autophagic vacuoles at 20 nM incubated for 3 hrs by confocal microscopy based analysis; format: functional, cell-based; in short: as §1

Chain of Cystic fibrosis transmembrane conductance regulator (P13569 as listed by the source): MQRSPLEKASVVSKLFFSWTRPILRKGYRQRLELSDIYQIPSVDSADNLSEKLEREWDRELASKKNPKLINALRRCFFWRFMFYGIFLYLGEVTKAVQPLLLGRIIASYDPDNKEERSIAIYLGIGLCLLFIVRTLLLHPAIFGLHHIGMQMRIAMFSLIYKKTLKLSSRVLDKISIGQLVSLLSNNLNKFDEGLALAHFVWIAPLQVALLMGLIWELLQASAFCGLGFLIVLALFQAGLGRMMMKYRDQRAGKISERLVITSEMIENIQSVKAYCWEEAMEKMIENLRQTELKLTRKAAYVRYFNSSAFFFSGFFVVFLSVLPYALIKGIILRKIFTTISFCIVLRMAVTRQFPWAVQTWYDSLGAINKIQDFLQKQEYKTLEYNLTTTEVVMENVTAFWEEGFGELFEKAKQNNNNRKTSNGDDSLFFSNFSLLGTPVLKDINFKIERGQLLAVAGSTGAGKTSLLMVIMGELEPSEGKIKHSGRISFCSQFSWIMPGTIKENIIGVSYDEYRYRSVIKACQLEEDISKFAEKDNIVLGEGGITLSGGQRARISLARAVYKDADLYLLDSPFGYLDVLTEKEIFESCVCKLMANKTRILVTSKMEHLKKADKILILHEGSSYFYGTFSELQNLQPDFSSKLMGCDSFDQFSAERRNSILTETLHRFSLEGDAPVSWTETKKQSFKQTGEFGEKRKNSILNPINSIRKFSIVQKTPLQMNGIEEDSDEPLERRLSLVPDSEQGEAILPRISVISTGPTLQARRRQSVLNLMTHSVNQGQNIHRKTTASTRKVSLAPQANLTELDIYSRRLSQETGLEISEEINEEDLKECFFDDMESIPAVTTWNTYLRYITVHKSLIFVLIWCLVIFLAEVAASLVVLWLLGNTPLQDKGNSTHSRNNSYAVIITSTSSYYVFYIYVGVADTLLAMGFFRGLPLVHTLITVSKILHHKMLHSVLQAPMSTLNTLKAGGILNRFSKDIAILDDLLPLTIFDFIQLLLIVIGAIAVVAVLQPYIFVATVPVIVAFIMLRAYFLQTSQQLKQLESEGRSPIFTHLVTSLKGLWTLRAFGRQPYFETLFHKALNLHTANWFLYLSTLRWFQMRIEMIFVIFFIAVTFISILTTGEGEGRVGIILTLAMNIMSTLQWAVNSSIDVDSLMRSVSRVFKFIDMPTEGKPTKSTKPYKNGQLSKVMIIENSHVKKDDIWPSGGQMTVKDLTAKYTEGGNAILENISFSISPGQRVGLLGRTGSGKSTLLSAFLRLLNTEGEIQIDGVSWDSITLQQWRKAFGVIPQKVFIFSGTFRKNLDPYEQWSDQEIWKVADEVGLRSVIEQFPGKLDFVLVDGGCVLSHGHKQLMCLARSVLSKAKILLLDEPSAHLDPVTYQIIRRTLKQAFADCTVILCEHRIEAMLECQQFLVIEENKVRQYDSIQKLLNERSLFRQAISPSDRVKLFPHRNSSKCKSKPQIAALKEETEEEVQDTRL

| Compound | Activity (CFBE41o- [2]) | Activity [3] | Activity (CFBE41o- [4]) | other results |
| --- | --- | --- | --- | --- |
| Cc1ns/c(=N\C(=N\c2ccccc2)c2ccccc2)n1Cc1cccc(O)c1 | Non-Toxic | Not Active | Toxic | EC50 [1]: 1600 nM |
| Cc1ns/c(=N\C(=N\c2ccccc2)c2ccccc2)n1Cc1ccc(F)cc1 | Non-Toxic |  |  | Activity (CFBE41o- [5]): inactive |
| Cc1ns/c(=N\C(=N\c2ccccc2)c2ccccc2)n1Cc1ccccc1Cl | Non-Toxic |  | Toxic |  |
| Cc1ns/c(=N\C(=N\c2ccccc2)c2ccncc2)n1Cc1ccccc1 | Non-Toxic | Not Active |  | Activity (CFBE41o- [5]): inactive |
| Cc1ns/c(=N\c2ccccn2)n1Cc1ccccc1 |  | Not Active |  |  |
| Cc1ccc(Cn2c(C)ns/c2=N\C(=N\c2ccccc2)c2ccccc2)cc1 | Non-Toxic |  |  |  |
| CCC(=O)N1CCN(c2ccc(-n3c(=O)ccc4cnc5ccc(-c6cnc7ccccc7c6)cc5c43)cc2C(F)(F)F)CC1 |  |  |  | Activity (CFBE41o- [6]): Active |
| COc1ccccc1Cn1c(C)ns/c1=N\C(=N\c1ccccc1)c1ccccc1 | Non-Toxic |  | Toxic |  |
| Cc1ns/c(=N\C(=N\c2ccccc2)c2ccccc2)n1Cc1cccc(F)c1 | Non-Toxic |  |  |  |
| Cc1ns/c(=N\C(=N\c2ccccc2)c2ccccc2)n1-c1ccccc1 | Non-Toxic | Not Active | Toxic | Activity (CFBE41o- [5]): inactive |
| Cc1cccc(Cn2c(C)ns/c2=N\C(=N\c2ccccc2)c2ccccc2)c1 | Non-Toxic |  |  |  |
| Cc1ns/c(=N\C(=N\c2ccccc2)c2ccccc2)n1Cc1ccccc1N | Non-Toxic | Not Active | Toxic |  |
| Cc1ns/c(=N\C(=N\c2ccccc2)c2ccccc2)n1Cc1ccc(Cl)cc1 | Non-Toxic |  |  |  |
| Cc1ns/c(=N\C(=N\c2ccccc2)c2ccccc2)n1Cc1ccc(Br)cc1 | Non-Toxic |  |  | Activity (CFBE41o- [5]): Active |

Source: ChEMBL document CHEMBL5346963, “Innovative Strategy toward Mutant CFTR Rescue in Cystic Fibrosis: Design and Synthesis of Thiadiazole Inhibitors of the E3 Ligase RNF5” (J Med Chem, 2023)
